Results published in PubChem BioAssay.
Calls of active or inactive are those of the source.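 How the source made its calls: active means GFP response above 150% of the DMSO control; inconclusive means Fewer than 70 cells counted for a yeast strain; inactive means the rest.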

Test: yeast TOR pathway reporter LAP4-GFP change – cell-based, cherry picks, flow cytometry, mother/daughter gates, confirmation (AID 2271);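 further: ratio of sample to DMSO plate mean so 100% equals DMSO level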
Details: S. cerevisiae LAP4-GFP strain, 3 h, measured here: mother cell gate response, at 10 µM, stronger effect = higher value, 100 means same as DMSO control
Summary of the method: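 Material – Alexa Fluor 633-labelled Saccharomyces cerevisiae GFP-fusion strain, single-plex · Incubation – compound exposure 3 h at 30 °C, end-over-end rotation · Measured by – GFP by flow cytometry · Measure – median GFP fluorescence as percent of plate-mean DMSO wells · Control set – positive rapamycin (400 ng/mL), negative DMSO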
Molecule COc1cccc2cc(C(=O)N3CCN(C/C=C/c4ccccc4)CC3)c(=O)oc12 has a GFP response relative to DMSO of 98.4%.
Work on O=S(=O)(/N=C(\Sc1ccc(Cl)cc1)c1ccccc1)c1ccccc1 yielded a GFP response relative to DMSO of 178%.
Molecule Cc1ccc(/C=c2\sc3nc(-c4cccs4)nn3c2=O)o1 has a GFP response relative to DMSO of 131%.
In the case of N=c1n(CCN2CCCCC2)c2ccccc2n1CC(=O)c1ccc(Cl)c(Cl)c1, the GFP response relative to DMSO is reported as 102%.
COc1ccc(/C=C/C(=O)NC(=S)NNC(=O)c2cnccn2)cc1 showed a GFP response relative to DMSO of 162%.
With CCCCNc1c(-c2ccc(SC(C)CC)cc2)nc2ccccn12 (stereo not given) the GFP response relative to DMSO was 124%.
With CCOC(=O)Cc1csc(NC(=O)CSc2nnc(-c3ccc(C)cc3)o2)n1 the GFP response relative to DMSO was 101%.
In the case of COc1ccc(C2=NN(S(C)(=O)=O)C(c3ccc4nccnc4c3)C2)cc1 (stereo not given), the GFP response relative to DMSO is reported as 103%.
For Oc1c(Br)cc(Br)cc1C=Nc1ccc2c(c1)OCO2, the GFP response relative to DMSO was 174%.
Molecule CCOc1ccc(Nc2nc(N(C)c3ccccc3)nc(N)c2[N+](=O)[O-])cc1 has a GFP response relative to DMSO of 95.6%.
Molecule CC[n+]1cc(C)ccc1/C=C/c1ccc(N(C)C)cc1 has a GFP response relative to DMSO of 128%.
With COc1ccc(/C=C/C(=O)c2ccc(OC)cc2O)cc1 the GFP response relative to DMSO was 100%.
With COc1ccc(-c2sc(C(=O)c3ccc(Cl)cc3Cl)cc2CC(=O)O)cc1 the GFP response relative to DMSO was 131%.
Molecule Cn1c(=O)[nH]c(=O)c2c1nc(N1CCCCC1)n2CCOc1ccccc1 has a GFP response relative to DMSO of 102%.
Work on COCc1nnc(NC(=O)c2ccc(S(=O)(=O)N3CCCCCC3)cc2)o1 yielded a GFP response relative to DMSO of 107%.
CC(C)c1ccc(C2C3CSCC=C3C(C#N)=C(N)C2(C#N)C#N)cc1 (stereo not given) gave a GFP response relative to DMSO of 115%.
For CC(C)(C)C(=O)C(Cl)C(=O)Nc1ccccc1 (stereo not given), the GFP response relative to DMSO was 271%.
With CCOC(=O)CSC1=NC(=O)/C(=C\c2ccc(Cl)cc2)S1 the GFP response relative to DMSO was 186%.
Cc1ccc(/C=C/C(=O)N2CC(C)CC(C)C2)o1 (stereo not given) showed a GFP response relative to DMSO of 113%.
In the case of CCOc1c(Br)ccc2c1sc1nc[nH]c(=O)c12, the GFP response relative to DMSO is reported as 108%.
With Cc1cc(NC(=O)c2cc3ccccc3o2)ccc1NC(=O)c1ccccc1 the GFP response relative to DMSO was 96.1%.
Work on COc1ccc(C(=O)Nc2cccc(C)c2)cc1 yielded a GFP response relative to DMSO of 107%.
With O=C1c2ccccc2C(=O)c2c([N+](=O)[O-])ccc(O)c21 the GFP response relative to DMSO was 124%.
For Nc1ccccc1NC(=O)c1ccccc1, the GFP response relative to DMSO was 99.5%.
Cc1ccccc1N1C(=O)c2cccc3c(N(C)CCO)ccc(c23)C1=O showed a GFP response relative to DMSO of 98.5%.
In the case of O=C(/C=C/c1ccccc1)Nc1ncn[nH]1, the GFP response relative to DMSO is reported as 137%.
CCCCCCCCC/C(=N\O)c1ccccn1 gave a GFP response relative to DMSO of 213%.
In the case of COc1cccc2c1Oc1ncccc1N(C(=O)CCC(=O)NCc1ccc(C)cc1)C2, the GFP response relative to DMSO is reported as 96.2%.
C/C(=N\NC(=O)c1ccc(Br)cc1)c1ccccc1 gave a GFP response relative to DMSO of 98.3%.
NS(=O)(=O)c1ccc(S(=O)(=O)c2ccccc2)nc1 showed a GFP response relative to DMSO of 97.2%.
Work on Cc1nn(Cc2ccc([N+](=O)[O-])cc2)c(=O)n1-c1cccc(Cl)c1 yielded a GFP response relative to DMSO of 96.1%.
With O=C(c1ccccc1Br)N1CCN(c2ccccc2)CC1 the GFP response relative to DMSO was 97.2%.
Cc1c(NC(=O)Nc2ccc3c(c2)OCO3)c(=O)n(-c2ccccc2)n1C showed a GFP response relative to DMSO of 93.6%.
In the case of COc1ccc(C(=O)/C=C/c2ccccc2C(F)(F)F)cc1, the GFP response relative to DMSO is reported as 98.3%.
In the case of CCc1noc(C)c1C(=O)Nc1nc(-c2cc(C)ccc2C)c(C)s1, the GFP response relative to DMSO is reported as 99.3%.
Work on CC(C)(C)n1nc(-c2ccc(Cl)cc2)c2c(N)ncnc21 yielded a GFP response relative to DMSO of 195%.
Molecule O=c1oc2cc(Oc3c([N+](=O)[O-])cc(C(F)(F)F)cc3[N+](=O)[O-])ccc2c2c1CCCC2 has a GFP response relative to DMSO of 249%.
Work on Cc1occc1-c1nnc(-c2cc([N+](=O)[O-])cc([N+](=O)[O-])c2)o1 yielded a GFP response relative to DMSO of 149%.
For CCOc1ccc(Nc2ccc(C(=O)O)cc2[N+](=O)[O-])cc1, the GFP response relative to DMSO was 100%.
Cc1nnc(NC(=O)c2csc3c2CCC(C)C3)s1 (stereo not given) showed a GFP response relative to DMSO of 124%.

Test: TOR pathway reporter MEP2-GFP, retest of hits – S. cerevisiae, flow cytometry GFP, cherry picks, confirmation (AID 2272);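 further: ratio of well signal to plate DMSO mean so 100% equals DMSO level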
Details: S. cerevisiae MEP2-GFP strain, 3 h, at 10 µM, stronger effect = higher value
In the case of COc1cccc2cc(C(=O)N3CCN(C/C=C/c4ccccc4)CC3)c(=O)oc12, the GFP response vs DMSO is reported as 103% (inactive).
For O=S(=O)(/N=C(\Sc1ccc(Cl)cc1)c1ccccc1)c1ccccc1, the GFP response vs DMSO was 99.3% (inactive).
With Cc1ccc(/C=c2\sc3nc(-c4cccs4)nn3c2=O)o1 the GFP response vs DMSO was 163% (inactive).
For N=c1n(CCN2CCCCC2)c2ccccc2n1CC(=O)c1ccc(Cl)c(Cl)c1, the GFP response vs DMSO was 100% (inactive).
In the case of COc1ccc(/C=C/C(=O)NC(=S)NNC(=O)c2cnccn2)cc1, the GFP response vs DMSO is reported as 140% (inactive).
With CCCCNc1c(-c2ccc(SC(C)CC)cc2)nc2ccccn12 (stereo not given) the GFP response vs DMSO was 109% (inactive).
In the case of CCOC(=O)Cc1csc(NC(=O)CSc2nnc(-c3ccc(C)cc3)o2)n1, the GFP response vs DMSO is reported as 104% (inactive).
In the case of COc1ccc(C2=NN(S(C)(=O)=O)C(c3ccc4nccnc4c3)C2)cc1 (stereo not given), the GFP response vs DMSO is reported as 102% (inactive).
In the case of Oc1c(Br)cc(Br)cc1C=Nc1ccc2c(c1)OCO2, the GFP response vs DMSO is reported as 110% (inactive).
In the case of CCOc1ccc(Nc2nc(N(C)c3ccccc3)nc(N)c2[N+](=O)[O-])cc1, the GFP response vs DMSO is reported as 106% (inactive).
With CC[n+]1cc(C)ccc1/C=C/c1ccc(N(C)C)cc1 the GFP response vs DMSO was 162% (inactive).
With COc1ccc(/C=C/C(=O)c2ccc(OC)cc2O)cc1 the GFP response vs DMSO was 104% (inactive).
For COc1ccc(-c2sc(C(=O)c3ccc(Cl)cc3Cl)cc2CC(=O)O)cc1, the GFP response vs DMSO was 122% (inactive).
For Cn1c(=O)[nH]c(=O)c2c1nc(N1CCCCC1)n2CCOc1ccccc1, the GFP response vs DMSO was 102% (inactive).
For COCc1nnc(NC(=O)c2ccc(S(=O)(=O)N3CCCCCC3)cc2)o1, the GFP response vs DMSO was 107% (inactive).
For CC(C)c1ccc(C2C3CSCC=C3C(C#N)=C(N)C2(C#N)C#N)cc1 (stereo not given), the GFP response vs DMSO was 101% (inactive).
For CC(C)(C)C(=O)C(Cl)C(=O)Nc1ccccc1 (stereo not given), the GFP response vs DMSO was 145% (inactive).
With CCOC(=O)CSC1=NC(=O)/C(=C\c2ccc(Cl)cc2)S1 the GFP response vs DMSO was 103% (inactive).
In the case of Cc1ccc(/C=C/C(=O)N2CC(C)CC(C)C2)o1 (stereo not given), the GFP response vs DMSO is reported as 116% (inactive).
In the case of CCOc1c(Br)ccc2c1sc1nc[nH]c(=O)c12, the GFP response vs DMSO is reported as 103% (inactive).
With Cc1cc(NC(=O)c2cc3ccccc3o2)ccc1NC(=O)c1ccccc1 the GFP response vs DMSO was 102% (inactive).
In the case of COc1ccc(C(=O)Nc2cccc(C)c2)cc1, the GFP response vs DMSO is reported as 108% (inactive).
For O=C1c2ccccc2C(=O)c2c([N+](=O)[O-])ccc(O)c21, the GFP response vs DMSO was 110% (inactive).
For Nc1ccccc1NC(=O)c1ccccc1, the GFP response vs DMSO was 106% (inactive).
With Cc1ccccc1N1C(=O)c2cccc3c(N(C)CCO)ccc(c23)C1=O the GFP response vs DMSO was 104% (inactive).
In the case of O=C(/C=C/c1ccccc1)Nc1ncn[nH]1, the GFP response vs DMSO is reported as 102% (inactive).
For CCCCCCCCC/C(=N\O)c1ccccn1, the GFP response vs DMSO was 108% (inactive).
In the case of COc1cccc2c1Oc1ncccc1N(C(=O)CCC(=O)NCc1ccc(C)cc1)C2, the GFP response vs DMSO is reported as 99% (inactive).
For C/C(=N\NC(=O)c1ccc(Br)cc1)c1ccccc1, the GFP response vs DMSO was 102% (inactive).
For NS(=O)(=O)c1ccc(S(=O)(=O)c2ccccc2)nc1, the GFP response vs DMSO was 102% (inactive).
For Cc1nn(Cc2ccc([N+](=O)[O-])cc2)c(=O)n1-c1cccc(Cl)c1, the GFP response vs DMSO was 98.3% (inactive).
For O=C(c1ccccc1Br)N1CCN(c2ccccc2)CC1, the GFP response vs DMSO was 109% (inactive).
With Cc1c(NC(=O)Nc2ccc3c(c2)OCO3)c(=O)n(-c2ccccc2)n1C the GFP response vs DMSO was 99.5% (inactive).
In the case of COc1ccc(C(=O)/C=C/c2ccccc2C(F)(F)F)cc1, the GFP response vs DMSO is reported as 100% (inactive).
For CCc1noc(C)c1C(=O)Nc1nc(-c2cc(C)ccc2C)c(C)s1, the GFP response vs DMSO was 100% (inactive).
In the case of CC(C)(C)n1nc(-c2ccc(Cl)cc2)c2c(N)ncnc21, the GFP response vs DMSO is reported as 118% (inactive).
With O=c1oc2cc(Oc3c([N+](=O)[O-])cc(C(F)(F)F)cc3[N+](=O)[O-])ccc2c2c1CCCC2 the GFP response vs DMSO was 105% (inactive).
For Cc1occc1-c1nnc(-c2cc([N+](=O)[O-])cc([N+](=O)[O-])c2)o1, the GFP response vs DMSO was 123% (inactive).
For CCOc1ccc(Nc2ccc(C(=O)O)cc2[N+](=O)[O-])cc1, the GFP response vs DMSO was 101% (inactive).
With Cc1nnc(NC(=O)c2csc3c2CCC(C)C3)s1 (stereo not given) the GFP response vs DMSO was 93.5% (inactive).
